Screening data deposited in PubChem by several laboratories.
Rows were chosen to be rich in hits. Some 9.6% of all compounds tested hit in one or more screens of this group.
APP transl inh = APP translation inhibition; inhibition, % at 2 µM; SH-SY5Y APP 5'UTR-luciferase reporter, luminescence; 0.82% of 190,000 active;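 active means inhibition above a set limit, derived from the sample mean plus 3 SD, cut at about 45% in these data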
Ba/F3 V617F tox = loss of viability in JAK2V617F-driven Ba/F3 cells; Ba/F3 EpoR-JAK2V617F viability, ATP luminescence; 1.1% of 220,000 active; AID 1446; inhibition, % at 5.6 µM;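 active means inhibition above the campaign mean plus 3 SD over all tested compounds, cut at about 24% in these data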;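 further: cytokine-independent growth of Ba/F3 cells driven by EpoR plus mutant JAK2; 0% = DMSO-treated cells and 100% = JAK inhibitor I control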
BaF3 tox = parental Ba/F3 viability inhibition as JAK2V617F counter-screen. CellTiter-Glo ATP luminescence. inhibition, % at 5.6 µM. 1.1% of 220,000 active. AID 1486;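 active means inhibition above a per-campaign cutoff, the mean inhibition of all tested compounds plus 3 SD, cut at about 27% in these data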;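 further: 0% = DMSO wells and 100% = JAK Inhibitor I control wells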
L major viab = Leishmania major promastigote growth inhibition. Leishmania major promastigotes, resazurin fluorescence viability. inhibition, % at 10 µM. 9% of 200,000 active; in the data active means inhibition above about 50%;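 further: promastigotes grown with compound for 44 hours at 28 °C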
bCat nuc transl = beta-catenin nuclear translocation modulation | HeLa beta-catenin nuclear translocation, immunofluorescence imaging | nuclear translocation activity, % at 5 µM | 0.3% of 190,000 active | AID 1665;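 active means nuclear translocation activity above 50% at 5 µM, with a well cell count of 50 or more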;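 further: per-cell ratio of nuclear to cytoplasmic median beta-catenin stain intensity; plate controls were DMSO negative control for no effect and GSK-3 inhibitor IX positive control for full effect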
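Test system: human HeLa cell line; Doses: 5 µM primary, 0.02–20 µM confirmation; Incubation: 24 h compound exposure, 37°C; Detection: beta-catenin immunofluorescence imaging with DAPI; Read-out: beta-catenin nuclear/cytoplasmic ratio, % activation.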
MT stabilize HCS = microtubule stabilizers in HeLa cells | HeLa tubulin immunostaining HCS, 24 h; share of cells brighter than vehicle mean+2SD | AID 2205 | % tubulin-high responders, % at 10 µM | 0.83% of 200,000 active;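 active means plate Z-score above 3 for both tubulin-high and condensed-nucleus cell shares, with cell loss under 80%, at 10 µM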;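 further: anti alpha tubulin signal scored within the nucleus-defined area of each cell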
* marks the source's active call; other numbers are inactive results; ? = inconclusive; . = not tested or not shown.

SMILES	APP transl inh	Ba/F3 V617F tox	BaF3 tox	L major viab	bCat nuc transl	MT stabilize HCS
Cc1ccccc1Oc1cc(NC(=O)CCCn2nc(C)c([N+](=O)[O-])c2C)cc([N+](=O)[O-])c1	8.5	0.1	5.0	97.6*	.	2.2
CCOC(=O)N1CCN(C(=O)c2ccc(C)c(S(=O)(=O)Nc3cccc(C)c3C)c2)CC1	-14.0	4.9	5.5	98.2*	0.0	1.5
COc1ccc(NC(=O)CN(C)Cc2c(F)cccc2Cl)cc1S(=O)(=O)N1CCCCC1	10.2	-1.8	8.6	12.1	4.5	4.0
N#CC1=C(N)NC(SCc2ccccc2)=C(C#N)C12CCCC2	-11.0	3.3	2.3	26.1	5.9	16.8
CN(C)c1ccc(/C=C/c2ccc3c4ccccc4ccc3[n+]2-c2ccccc2)cc1	83.2*	100.8*	89.0*	100.5*	?	82.7
O=C(Nc1cccc([N+](=O)[O-])c1)c1cnccn1	-13.6	2.3	1.9	64.8*	-2.1	1.7
COC(OC)c1ccnc(-c2ccc(OC(=O)c3cccs3)cc2)n1	-39.0	1.1	2.8	-0.8	1.6	6.6
Clc1ccc(CN=C2Nc3ccccc3CS2)cc1	-115.2	-3.5	1.6	18.4	-0.3	1.3
Cc1ccc(Cl)cc1NC(=S)N/N=C/c1cccc2ccccc12	.	77.8*	76.5*	.	1.1	.
COc1cccc(C(c2nnnn2Cc2ccccc2)N2CCN(C3CCCC3)CC2)c1OC (stereo not drawn)	6.9	2.1	6.2	97.7*	-0.9	3.1
CCOc1ccc(C(=O)NC(=S)Nc2ccc(N3CCC(C)CC3)cc2)cc1[N+](=O)[O-]	.	-1.4	0.9	87.1*	-0.6	0.4
Cc1noc(C)c1COC(=O)C(c1ccccc1)c1ccccc1	8.2	2.1	6.1	-8.0	-3.1	4.1
COc1ccc(N(CC(=O)Nc2ccc(OC)c(Cl)c2)S(=O)(=O)c2c(C)noc2C)cc1	-10.6	-3.6	0.9	26.9	-3.4	8.6
COc1cc2cc(C(c3nnnn3C3CCCC3)N(C)C3CCCCC3)c(=O)[nH]c2cc1OC (stereo not drawn)	-0.3	-0.2	2.7	16.1	3.0	2.5
CCn1nc(C)c(C(=O)Nc2cc(Oc3ccc(Cl)cc3)cc([N+](=O)[O-])c2)c1C	-2.1	-2.4	0.7	-13.0	2.7	29.5*
O=C(Nc1nc(-c2ccccn2)cs1)c1ccc(Cl)s1	77.2*	0.5	3.1	100.2*	.	3.6
CCOC(=O)/C(C(=O)Nc1ccc(Cl)cc1Cl)=C1/NC(C)(C)Cc2ccccc21	6.9	-0.8	7.8	73.1*	-1.9	1.8
COc1ccccc1NC(=S)NC(=O)/C=C/c1ccco1	-14.4	3.2	9.5	9.7	0.0	3.6
Cc1cccc(N2CCN(S(=O)(=O)c3cccc4nonc34)CC2)c1C	-11.4	-2.6	0.4	-0.9	-0.5	3.9
CCOC(=O)C1(Cc2ccccc2C(F)(F)F)CCN(C2CCSC2)CC1 (stereo not drawn)	-1.6	-0.9	0.4	52.0*	3.9	4.0
O=C(NC(=S)Nc1ccc(CN2CCCCC2)cc1)c1ccco1	8.6	1.8	6.7	28.3	0.7	4.4
Cc1cccc(-c2cc(C(=O)Nc3sc(C)c(C)c3C(N)=O)c3ccccc3n2)c1	12.1	4.3	5.5	-0.9	-0.5	6.2
CCOC(=O)C1(Cc2ccccc2C(F)(F)F)CCN(C(C)CSC)CC1 (stereo not drawn)	8.2	-2.2	2.7	75.6*	1.5	3.1
O=C(Nc1ccccc1)c1cc(S(=O)(=O)N2CCSCC2)ccc1Cl	4.1	-1.6	0.6	52.7*	-3.1	1.5
COc1ccc(C(=O)NC(=S)Nc2ccc(CN3CCCCC3)cc2)cc1Cl	4.7	-1.8	3.2	98.7*	-3.7	1.1
SMILES	APP transl inh	Ba/F3 V617F tox	BaF3 tox	L major viab	bCat nuc transl	MT stabilize HCS
CC1=C(C(=O)Nc2cccc(C)c2C)C(c2cccs2)NC(=S)N1 (stereo not drawn)	-12.1	-3.2	0.9	7.0	0.3	4.9
O=C(NC1CCCC1)c1cccc(NC(=O)c2ccco2)c1	29.4	0.2	5.2	85.8*	.	2.6
CCCCNC(=O)NC1CCCC1	-2.3	-5.6	3.0	-1.4	-0.4	4.2
COc1ccc(N2CCC(CNC(=S)Nc3ccc(C)cc3C)C2)cc1 (stereo not drawn)	.	2.9	-2.8	.	0.7	.
Cc1cc(Cl)cc(Br)c1OCCNCC(C)O (stereo not drawn)	-68.2	-1.0	2.4	5.3	4.3	3.4
O=C(NCCc1ccccc1)C(=O)NCc1ccncc1	8.7	-3.2	4.3	-5.6	.	2.4
COc1ccc(C2C(C#N)=C(N)OC3=C2C(=O)CC(C)(C)C3)cc1OC (stereo not drawn)	-11.8	-2.5	2.6	-0.8	-1.6	1.0
CCc1ccc2[nH]c(=O)c(CN(CCCN3CCOCC3)C(=O)Nc3cccc(Cl)c3)cc2c1	2.8	4.1	4.2	83.5*	-2.7	4.2
NNC(=O)c1nc[nH]c1C(=O)Nc1ccccn1	5.4	4.9	9.2	5.3	-0.3	3.4
C=CCn1c(O)c(N=NC(=S)Nc2ccc(OC)c(Cl)c2)c2ccccc21	44.1	0.2	0.7	97.5*	-2.0	5.6
NNC(=O)c1cc(-c2cccs2)nc2ccccc12	.	3.6	4.1	.	-1.8	.
C=CCN1C(c2cccc(C(F)(F)F)c2)=CS/C1=C(/C#N)c1nnc(N2CCOCC2)n1-c1ccccc1	-26.8	1.1	2.1	43.4	-3.0	3.2
CCOC(=O)N1CCN(C(=O)CC(C(=O)N2CCc3ccccc32)n2ccnc2)CC1 (stereo not drawn)	-1.6	3.2	4.0	83.4*	.	5.0
COc1ccccc1Nc1nc(-c2sc(NC(=O)CC(C)C)nc2C)cs1	3.3	-2.3	-0.4	67.2*	2.9	3.3
COc1cc(S(=O)(=O)Nc2ccc(C)cc2)ccc1N=Cc1c(C)[nH]n(-c2ccccc2)c1=O	9.9	0.9	6.7	1.2	0.8	3.6
O=C(NCc1cccnc1)c1cccc(NC(=O)c2ccco2)c1	-3.2	3.2	7.0	77.5*	-1.0	4.6
CC(=O)C1=C(C)NC(SCC(=O)c2ccc(Cl)cc2)=C(C#N)C1c1ccco1 (stereo not drawn)	8.5	-2.3	-1.7	83.4*	-1.5	4.3
Cc1ccc(C(=O)COC(=O)c2ccc3c(c2)C(=O)N(c2cccc4ncccc24)C3=O)cc1	-4.9	0.6	8.3	75.6*	-0.3	2.5
O=C(Nc1ccccc1)C1=C[C@@H](c2coc3ccccc3c2=O)C[C@@H](OCCCCO)O1	-9.9	0.1	-0.8	9.6	-2.3	1.0
O=C(CN1CCN(C(c2ccccc2)c2ccccc2)CC1)NC(=O)NCc1ccco1	-4.7	-3.2	2.8	32.3	0.6	2.6
CN(Cc1ccccc1)C(=O)COC(=O)C1CCN(S(=O)(=O)c2cccs2)CC1	-4.2	-0.3	2.8	-4.5	-1.5	2.7
